Experimental findings from ChEMBL document CHEMBL4825663 (J Med Chem, 2021) are described below.

A short description of data set [1]: Oral bioavailability in Sprague-Dawley rat at 10 mg/kg measured upto 48 hrs by LC-MS/MS analysis. Format: ADME, organism-based. Conditions: in vivo. In outline: (§1)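 Plasma pharmacokinetics in male Sprague-Dawley rats and male Beagle dogs (n = 3 per species), each given a single dose by IV at 3 mg/kg and by PO at 10 mg/kg. Cmax, Tmax, T1/2 and AUClast were derived for each route. F (%) was calculated from the PO and IV AUClast.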

Data set [2] addresses T1, Organic anion transporter 3 (Homo sapiens, UniProt Q8TCC7).
T1 sequence (Q8TCC7 whole entry): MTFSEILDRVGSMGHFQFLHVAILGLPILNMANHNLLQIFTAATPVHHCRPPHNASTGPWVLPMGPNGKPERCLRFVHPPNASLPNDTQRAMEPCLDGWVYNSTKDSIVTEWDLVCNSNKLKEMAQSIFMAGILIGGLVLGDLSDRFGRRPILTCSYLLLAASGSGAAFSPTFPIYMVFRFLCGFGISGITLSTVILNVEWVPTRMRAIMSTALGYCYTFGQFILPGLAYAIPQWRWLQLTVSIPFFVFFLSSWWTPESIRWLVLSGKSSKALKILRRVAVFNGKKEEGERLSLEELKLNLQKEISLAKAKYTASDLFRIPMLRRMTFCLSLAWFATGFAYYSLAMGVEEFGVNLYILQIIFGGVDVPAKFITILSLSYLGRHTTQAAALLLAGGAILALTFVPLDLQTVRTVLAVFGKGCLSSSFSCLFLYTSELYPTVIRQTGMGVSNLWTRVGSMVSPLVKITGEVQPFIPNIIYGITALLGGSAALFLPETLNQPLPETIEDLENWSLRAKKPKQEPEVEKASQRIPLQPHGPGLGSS
Put plainly: Inhibition of human OAT3 assessed as reduction in intracellular probe substrate accumulation upto 100 uM by microplate scintillation counter analysis relative to control. Format: cell-based. In outline:
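Cellular uptake-inhibition assays used Chinese hamster ovary, HEK293 or MDCKII cells stably expressing the respective human SLC transporter, run alongside the corresponding control cells. Inhibitor was tested at concentrations up to 100 μM.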

A short description of data set [3]: Cmax in Beagle dog at 10 mg/kg, po measured upto 48 hrs by LC-MS/MS analysis. Conditions: in vivo.
The nature of data set [4]: Toxicity in Beagle dog assessed as histiocytosis in lymph nodes at >= 100 mg/kg, po and measured after 13 weeks. The data set is classed as organism-based, Canis lupus familiaris. The following applies: in vivo, 2184 h.
Data set [5] in a line: Drug distribution in Sprague-Dawley rat spinal cord. Format: ADME, tissue-based. Conditions: in vivo.
Data set [6] can be described thus: Half life in Beagle dog at 3 mg/kg, iv measured upto 48 hrs by LC-MS/MS analysis. Format: ADME, organism-based, Canis lupus familiaris. The following applies: in vivo. In outline: as §1
A short description of data set [7]: Drug distribution in Beagle dog brain. Format: ADME, tissue-based, Canis lupus familiaris. Conditions: in vivo.
Data set [8] can be described thus: Drug distribution in Beagle dog liver. The data set is classed as ADME, tissue-based, Canis lupus familiaris. The following applies: in vivo.
For data set [9], the target named is ATP-binding cassette sub-family C member 2 (Homo sapiens, UniProt Q92887). Put plainly: Inhibition of sulfasalazine-stimulated MRP2 ATPase activity (unknown origin) in presence of GSH.
ATP-binding cassette sub-family C member 2, sequence (Q92887 whole entry): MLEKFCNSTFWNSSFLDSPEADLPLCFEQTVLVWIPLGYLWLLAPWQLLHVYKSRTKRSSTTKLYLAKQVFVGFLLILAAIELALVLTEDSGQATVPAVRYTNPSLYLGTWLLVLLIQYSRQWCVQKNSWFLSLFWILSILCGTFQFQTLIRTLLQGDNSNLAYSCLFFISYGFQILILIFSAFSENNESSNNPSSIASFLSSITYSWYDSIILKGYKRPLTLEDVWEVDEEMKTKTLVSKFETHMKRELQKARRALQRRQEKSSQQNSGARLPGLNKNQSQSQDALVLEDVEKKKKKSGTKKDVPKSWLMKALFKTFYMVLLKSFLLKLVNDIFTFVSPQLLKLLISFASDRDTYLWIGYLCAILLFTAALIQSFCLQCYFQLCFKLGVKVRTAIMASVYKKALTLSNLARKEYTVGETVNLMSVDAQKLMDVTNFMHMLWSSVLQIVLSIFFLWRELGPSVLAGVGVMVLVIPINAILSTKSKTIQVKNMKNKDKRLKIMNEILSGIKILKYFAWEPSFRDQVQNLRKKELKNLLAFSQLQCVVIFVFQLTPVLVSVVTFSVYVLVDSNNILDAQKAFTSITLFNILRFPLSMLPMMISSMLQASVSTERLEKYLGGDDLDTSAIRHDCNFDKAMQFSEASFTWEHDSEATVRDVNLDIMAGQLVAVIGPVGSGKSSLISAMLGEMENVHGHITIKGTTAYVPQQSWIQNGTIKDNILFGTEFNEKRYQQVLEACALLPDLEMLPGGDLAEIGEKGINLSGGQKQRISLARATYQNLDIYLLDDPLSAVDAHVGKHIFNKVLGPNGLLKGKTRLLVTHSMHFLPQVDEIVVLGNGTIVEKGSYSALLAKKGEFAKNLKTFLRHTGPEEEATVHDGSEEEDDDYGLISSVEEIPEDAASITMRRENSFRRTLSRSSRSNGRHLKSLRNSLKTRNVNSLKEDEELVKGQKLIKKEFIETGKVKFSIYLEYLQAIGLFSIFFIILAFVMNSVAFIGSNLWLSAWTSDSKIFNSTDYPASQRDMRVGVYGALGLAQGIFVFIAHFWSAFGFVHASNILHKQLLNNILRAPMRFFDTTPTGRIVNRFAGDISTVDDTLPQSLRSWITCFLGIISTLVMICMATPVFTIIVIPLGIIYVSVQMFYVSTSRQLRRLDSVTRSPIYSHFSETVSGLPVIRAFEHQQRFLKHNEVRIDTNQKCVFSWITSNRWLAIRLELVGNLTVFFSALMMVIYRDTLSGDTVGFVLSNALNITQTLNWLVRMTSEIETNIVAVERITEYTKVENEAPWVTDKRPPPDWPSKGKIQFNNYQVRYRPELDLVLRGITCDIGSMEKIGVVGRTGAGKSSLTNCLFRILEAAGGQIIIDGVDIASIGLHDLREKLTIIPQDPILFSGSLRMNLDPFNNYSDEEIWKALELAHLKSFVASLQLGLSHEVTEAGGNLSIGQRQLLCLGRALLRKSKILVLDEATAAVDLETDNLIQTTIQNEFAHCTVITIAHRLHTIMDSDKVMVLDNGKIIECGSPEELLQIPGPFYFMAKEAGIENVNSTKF
Data set [10] is described as follows: Cmax in human at 900 mg, po administered as single dose. The data set is classed as ADME, organism-based. Set-up: route oral, dose 900 mg. The following applies: in vivo.
A short description of data set [11]: Tmax in Sprague-Dawley rat at 6 mg/kg, iv measured upto 24 hrs by LC-MS/MS analysis. The data set is classed as ADME, organism-based. The following applies: in vivo.
Data set [12] is described as follows: Drug distribution in BALB/c mouse intestine at 20 mg/kg, po measured upto 24 hrs in presence of 10 mg/kg encequidar by LC-MS/MS analysis. Format: ADME, organism-based. The following applies: in vivo.
Data set [13] is described as follows: Drug distribution in Sprague-Dawley rat kidney at 20 mg/kg, po measured upto 168 hrs in presence of 10 mg/kg encequidar by LC-MS/MS analysis. Format: ADME, organism-based. The following applies: in vivo.
Data set [14] in a line: Volume of distribution in Sprague-Dawley rat at 6 mg/kg, iv measured upto 24 hrs by LC-MS/MS analysis. Format: ADME, organism-based. Conditions: in vivo.
Data set [15] deals with MDA-MB-231. Put plainly: Antitumor activity against human MDA-MB-231 cells xenografted in athymic nude mouse assessed as reduction in tumor growth at 40 mg/kg, po administered every other day for 4 doses in presence 16 mg/kg encequidar and monitored for 70 to 82 days. Format: functional, organism-based. Conditions: time 70-82 day. In general terms: A xenograft is tissue or cells of one species grown in another, often human tumour cells in immunodeficient mice.

Data set [16] in a line: Ratio of drug concentration in BALB/c mouse stomach to plasma at 20 mg/kg, po measured upto 24 hrs in presence of 10 mg/kg encequidar by LC-MS/MS analysis. The data set is classed as ADME, organism-based.
For the next data set, the system named is HT-29. Put plainly: Antitumor activity against human HT-29 cells xenografted in athymic nude mouse assessed as reduction in tumor growth at 40 mg/kg, po in presence of 20 mg/kg encequidar. Format: functional. Set-up: scale not given: the % may be the effect or the level left.
Data set [17] can be described thus: Drug metabolism in dog plasma assessed as metabolic ratio of 6alpha-hydroxypaclitaxel at 6 mg/kg, po in presence of 3 mg/kg encequidar. The data set is classed as ADME, organism-based, Canis lupus familiaris. Conditions: in vivo.
Data set [18] is described as follows: Ratio of drug concentration in BALB/c mouse kidney to plasma at 20 mg/kg, po measured upto 24 hrs in presence of 10 mg/kg encequidar by LC-MS/MS analysis. Format: ADME, organism-based.
In another data set the test system is NCI-H460. Nature of the data set: Antitumor activity against human NCI-H460 cells xenografted in athymic nude mouse assessed as median tumor growth delay at 30 mg/kg, po administered every other day for 4 doses in presence of 12 mg/kg encequidar and monitored for 48 days. Conditions: time 48 day. The data set is classed as functional. In short, it runs like this:
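Female athymic NCr-nu mice carried subcutaneous NCI-H460 xenografts. […] Tumor weights and body weights were followed for 48 days after implantation. Read-out was median tumor growth delay.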

A short description of data set [19]: Drug distribution in BALB/c mouse liver at 20 mg/kg, po measured upto 24 hrs in presence of 10 mg/kg encequidar by LC-MS/MS analysis. Format: ADME, organism-based. The following applies: in vivo.
Data set [20] is described as follows: AUClast in Sprague-Dawley rat at 20 mg/kg, po measured upto 24 hrs by LC-MS/MS analysis. The data set is classed as ADME, organism-based. Set-up: route oral, dose 20 mg/kg, time <=24. The following applies: in vivo.
Data set [21] is described as follows: Ratio of drug concentration in BALB/c mouse liver to plasma at 20 mg/kg, po measured upto 24 hrs in presence of 10 mg/kg encequidar by LC-MS/MS analysis. The data set is classed as ADME, organism-based.
Data set [22] deals with MDA-MB-231. Nature of the data set: Antitumor activity against human MDA-MB-231 cells xenografted in athymic nude mouse assessed as reduction in median number of days for tumor to reach two tumor mass doubling at 40 mg/kg, po administered every other day for 4 doses in presence of 16 mg/kg encequidar and monitored for 70 to 82 days (reference value: 13.1 day). The data set is classed as functional. The following applies: time 70-82 day.

Data set [23] can be described thus: Tmax in Sprague-Dawley rat at 20 mg/kg, po measured upto 24 hrs by LC-MS/MS analysis. Format: ADME, organism-based. The following applies: in vivo.
Data set [24] in a line: Clearance in Sprague-Dawley rat at 6 mg/kg, iv measured upto 24 hrs by LC-MS/MS analysis. Format: ADME, organism-based. Conditions: in vivo.
Data set [25] can be described thus: Ratio of drug concentration in BALB/c mouse spleen to plasma at 20 mg/kg, po measured upto 24 hrs in presence of 10 mg/kg encequidar by LC-MS/MS analysis. Format: ADME, organism-based.

Activity calls are given as the source filed them. No cut-off for these calls is given here. Where only a bound is given, the exact number is not on record here.

As a reminder, the bioavailability is dose-corrected exposure relative to a reference, in per cent. One may read the Cmax as the peak of the concentration-time curve. What is called half-life is how long it takes for the measured level to halve. In general, IC50 refers to the midpoint of a concentration-inhibition curve. With `COc1cc2c(cc1OC)CN(CCc1ccc(-n3nnc(-c4cc(OC)c(OC)cc4NC(=O)c4cc(=O)c5ccccc5o4)n3)cc1)CC2`, the bioavailability in [1] is 6.25%. Further, the “inhibition (INH)” value in [2] is on record as less than 50%. The Cmax turned out to be 26.6 ng/mL in [3] and 6.6 ng/mL in data set [10]. For the same compound, in data set [4], the Activity result is “Toxic”. Moreover, the Drug uptake result in data set [5] is given as “Not Active”; in data set [7], “Not Active”; in data set [8], “Active”. In data set [6], this compound showed a half-life of 1010 min. Besides, the IC50 in data set [9] was greater than 100 µM.

For orientation: Tmax means the time at which the peak concentration occurs. As a reminder, the Vd is the apparent volume that relates the amount in the body to the concentration in plasma or blood. What is called Kp is tissue or fluid exposure divided by exposure in the circulation. The AUC(0-t) is exposure summed from dosing to a finite time, without extrapolation to infinity. The term clearance denotes a measure of how efficiently the substance is removed, as volume per time. Consider `CC(=O)O[C@H]1C(=O)[C@@]2(C)[C@H]([C@H](OC(=O)c3ccccc3)[C@]3(O)C[C@H](OC(=O)[C@H](O)[C@@H](NC(=O)c4ccccc4)c4ccccc4)C(C)=C1C3(C)C)[C@]1(OC(C)=O)CO[C@@H]1C[C@@H]2O` [PACLITAXEL], for which the Tmax in data set [11] turned out to be 4.8 min; in [23] it was 54 min. For the same compound, the Drug uptake entry in data set [12], in data set [13] and in data set [19] was “Active” in each case. In [14], this compound yielded a volume of distribution (Vd) of 23.6 L/kg. Further, in the data set with MDA-MB-231 [15], the outcome was Active. For the same compound, the Kp at 24 h in [16], in [18], in data set [21] and in data set [25] was greater than 1 throughout. For the same compound, the Activity in the data set with HT-29 was 94%. Moreover, the Ratio in [17] came to 0.76. The Time in the data set with NCI-H460 was 9.9 days; with MDA-MB-231 [22], greater than 69 days. The compound also gave an area under the curve AUC(0-t) at 24 h in data set [20] of 308 ng·h/mL. Besides, the clearance in data set [24] is 35 mL/min.
